We go through six molecules from publication PMC5094435 (Saudi Pharmaceutical Journal : SPJ, 2015).

SMILES strings stand for the structures. Values after ≈ are worked out from the molar mass of the structure shown.

The subject of test [1] is Pseudomonas aeruginosa (MTCC 741). The test can be described thus: Antibacterial activity. In kind it is cell-based. Particulars: for MIC, P. aeruginosa: P. aeruginosa (MTCC 741); for MIC: Pseudomonas aeruginosa, MTCC741, read-out: MIC, P. aeruginosa. In outline: (§1)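 Screened by a standard method against S. aureus MTCC 96, B. subtilis MTCC 121, E. coli MTCC 1652 and P. aeruginosa MTCC 741. Ciprofloxacin was the reference antibiotic. Only compounds active at 100 μg/mL went on to MIC determination.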

Test [2] has as its system carrageenan induced edema. The test can be described thus: Anti-inflammatory activity, carrageenan induced rat paw edema. The test is classed as in vivo, Wistar rats. Conditions: inhibition of edema, rats. The procedure, abridged: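 Used the Winter et al. paw oedema method in Wistar rats of either sex (160–200 g), housed six per cage and acclimatised 48 h. Percent inhibition of oedema was calculated at 1, 2, 3 and 4 h. Diclofenac served as the standard drug.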

Test [3] concerns Bacillus subtilis (MTCC 121). Put plainly: Antibacterial activity. The test is classed as cell-based. Particulars: MTCC121, read-out: MIC, B. subtilis. In outline: as §1
Test [4] relates to Staphylococcus aureus (MTCC 96). Put plainly: Antibacterial activity. In kind it is cell-based. Particulars: MTCC96, read-out: MIC, S. aureus. The procedure, abridged:
as §1

The next test has as its system Aspergillus flavus. The test can be described thus: Antifungal activity. Conditions: read-out: MIC, A. flavus. The test is classed as cell-based. The procedure, abridged:
(§2)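 Run by the poison food technique against Aspergillus niger and Aspergillus flavus. Fluconazole was the reference drug.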

Another test deals with Aspergillus niger. Put plainly: Antifungal activity. The test is classed as cell-based. Particulars: read-out: MIC, A. niger. The procedure, abridged:
as §2

The test system of test [5] is Escherichia coli (MTCC 1652). The test can be described thus: Antibacterial activity. The test is classed as cell-based. Particulars: for MIC, E. coli: E. coli (MTCC 1652); for MIC: Escherichia coli, MTCC1652, read-out: MIC, E. coli. In outline:
as §1

Regarding `O=C1OC(c2ccc3ccccc3c2)=CC1=Cc1cc2ccccc2nc1Cl` [Compound 5a, 3-[(2-Chloroquinolin-3-yl)methylene]-5-(naphthalene-2-yl)furan-2(3H)-one], the “MIC, P. aeruginosa” value in test [1] was “did not show any inhibition”. Moreover, the MIC was more than 100 µg/mL in test [1]; 50 µg/mL (≈ 130 µM) in test [3]; 50 µg/mL (≈ 130 µM) in test [4]; more than 100 µg/mL in the test on Aspergillus flavus; 50 µg/mL (≈ 130 µM) in the test with Aspergillus niger; more than 100 µg/mL in test [5]. For the same molecule, in test [2], the “% Inhibition ± SEM After 1 h” value is recorded as 67 ± 0.14^∗∗ %. Also, the “% Inhibition ± SEM After 2 h” value in test [2] is given as 62 ± 0.11^∗∗ %. Further, in test [2], the “% Inhibition ± SEM After 3 h” value is listed as 46 ± 0.26%. Also, in test [2], the “% Inhibition ± SEM After 4 h” value is on record as 57 ± 0.27^∗∗ %. Further, in test [5], the “MIC, E. coli” value was “did not show any inhibition”.
On to `Cc1ccc2nc(Cl)c(C=C3C=C(c4ccc5ccccc5c4)OC3=O)cc2c1` [Compound 5c, 3-[(2-Chloro-6-methylquinolin-3-yl)methylene]-5-(naphthalene-2-yl)furan-2(3H)-one], for which, in test [1], the “MIC, P. aeruginosa” value is listed as “did not show any inhibition” and the MIC is more than 100 µg/mL. Also, in test [2], the “% Inhibition ± SEM After 1 h” value is recorded as 69 ± 0.12^∗∗ %, the “% Inhibition ± SEM After 2 h” value is 66 ± 0.25^∗∗ %, the “% Inhibition ± SEM After 3 h” value was found to be 47 ± 0.17% and the “% Inhibition ± SEM After 4 h” value is 59 ± 0.12^∗∗ %. The MIC in test [3] was determined as 50 µg/mL (≈ 126 µM). In addition, in test [4], the MIC was 25 µg/mL (≈ 62.8 µM). The minimum inhibitory concentration (MIC) in the test with Aspergillus flavus was more than 100 µg/mL. The minimal inhibitory concentration (MIC) with Aspergillus niger was 50 µg/mL (≈ 126 µM). Also, in test [5], the “MIC, E. coli” value is listed as “did not show any inhibition” and the MIC is more than 100 µg/mL.
For the molecule `O=C1OC(c2ccc(-c3ccccc3)cc2)=CC1=Cc1cc2ccccc2nc1Cl` [Compound 5e, 3-[(2-Chloroquinolin-3-yl)methylene]-5-(biphenyl-4-yl)furan-2(3H)-one], the MIC is more than 100 µg/mL in test [1]; 50 µg/mL (≈ 122 µM) in test [3]; 25 µg/mL (≈ 61 µM) in test [4]; 50 µg/mL (≈ 122 µM) with Aspergillus flavus; 25 µg/mL (≈ 61 µM) in the test on Aspergillus niger; more than 100 µg/mL in test [5]. Moreover, the “% Inhibition ± SEM After 1 h” value in test [2] is recorded as 63 ± 0.09^∗ %. Further, the “% Inhibition ± SEM After 2 h” value in test [2] is listed as 60 ± 0.22^∗∗ %. In addition, in test [2], the “% Inhibition ± SEM After 3 h” value is 53 ± 0.18%. Moreover, the “% Inhibition ± SEM After 4 h” value in test [2] is 59 ± 0.12^∗∗ %.
Take `O=C1OC(c2ccc(-c3ccccc3)cc2)=CC1=Cc1cc2cc(Cl)ccc2nc1Cl` [Compound 5f, 3-[(2,6-Dichloroquinolin-3-yl)methylene]-5-(biphenyl-4-yl)furan-2(3H)-one]: the MIC in test [1] was more than 100 µg/mL; in test [3] it was 25 µg/mL (≈ 56.3 µM); in test [4] it was 12.5 µg/mL (≈ 28.1 µM); in the test on Aspergillus flavus, 25 µg/mL (≈ 56.3 µM); in the test with Aspergillus niger, 25 µg/mL (≈ 56.3 µM); in test [5], 50 µg/mL (≈ 113 µM). The “% Inhibition ± SEM After 1 h” value in test [2] was 63 ± 0.13^∗∗ %. Also, in test [2], the “% Inhibition ± SEM After 2 h” value is 58 ± 0.21^∗∗ %. In addition, in test [2], the “% Inhibition ± SEM After 3 h” value is given as 53 ± 0.17%. In test [2], the “% Inhibition ± SEM After 4 h” value is listed as 58 ± 0.12^∗∗ %.
Consider `O=C(O)c1cn(C2CC2)c2cc(N3CCNCC3)c(F)cc2c1=O` [Standard-1, Ciprofloxacin, reference compound], for which the MIC in test [1], in test [4] and in test [5] was 6.25 µg/mL (≈ 18.9 µM) in each case.
`OC(Cn1cncn1)(Cn1cncn1)c1ccc(F)cc1F` [Standard-2, Fluconazole, reference compound]: the MIC (in test [3]; in the test with Aspergillus flavus; with Aspergillus niger) was 6.25 µg/mL (≈ 20.4 µM) each time.
